The species entered for assay [1] is Homo sapiens. In words: Platelet aggregation activity of the compound; IA means inactive. The format is functional, organism-based. Summed up: (§1)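 Human platelet-rich plasma from healthy donors who had taken no medication for the previous two weeks. Synthetic peptides were added directly and scored for their ability to induce platelet aggregation.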
The target of assay [2] is T1, Proteinase-activated receptor 1 (Homo sapiens) (UniProt P25116).
T1 sequence (whole entry): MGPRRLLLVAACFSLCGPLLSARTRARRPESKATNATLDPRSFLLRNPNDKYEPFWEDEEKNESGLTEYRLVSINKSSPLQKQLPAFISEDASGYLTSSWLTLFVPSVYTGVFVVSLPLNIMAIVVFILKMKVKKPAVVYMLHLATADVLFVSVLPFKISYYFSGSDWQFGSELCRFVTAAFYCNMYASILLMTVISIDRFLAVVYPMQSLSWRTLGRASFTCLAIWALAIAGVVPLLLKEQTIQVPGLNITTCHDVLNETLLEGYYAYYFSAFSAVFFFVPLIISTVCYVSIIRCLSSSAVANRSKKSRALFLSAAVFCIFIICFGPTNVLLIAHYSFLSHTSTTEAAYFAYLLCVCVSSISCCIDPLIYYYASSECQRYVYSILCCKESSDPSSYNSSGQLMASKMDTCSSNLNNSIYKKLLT
In words: Thrombin receptor antagonistic activity was evaluated by the inhibition of platelet aggregation induced by the agonist SFLLRNP. The format is functional. Details: scale not given: the % may be the effect or the level left. Summed up:
(§2)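 Human platelet-rich plasma from drug-free healthy donors. Test peptide (e.g. 100 μM) was incubated in the plasma for 3 min, then SFLLRNP agonist was added to induce aggregation. Inhibition of aggregation was measured; IC50 came from dose-dependent inhibition.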

The species named for assay [3] is Homo sapiens. In words: Platelet aggregation activity of the compound. Type of assay: functional, organism-based. Summed up:
as §1

The target in assay [4] is T1, Proteinase-activated receptor 1 (Homo sapiens). In words: Thrombin receptor antagonistic activity was evaluated by the inhibition of platelet aggregation induced by the agonist SFLLRNP; IA means inactive. Type of assay: functional. In outline:
as §2

Calls of active or inactive are those of the source. The rule behind the calls is not given here. Peptide text beside a SMILES is read from it.

In the case of `CC(C)C[C@H](NC(=O)[C@H](CC(=O)O)NC(=O)[C@H](Cc1ccccc1)NC(=O)[C@@H](N)CO)C(=O)N[C@@H](CCCN=C(N)N)C(=O)N[C@@H](CC(N)=O)C(=O)N1CCC[C@H]1C(=O)O` (H-SFDLRNP-OH), the EC50 result in the assay listed under Homo sapiens [1] is listed as “Not Active”. In assay [2], this compound registered an Activity of 19%.
Regarding `CC(C)C[C@H](NC(=O)[C@H](CC(C)C)NC(=O)[C@H](Cc1ccccc1)NC(=O)[C@@H](N)CO)C(=O)N[C@@H](CCCN=C(N)N)C(=O)N[C@@H](CC(N)=O)C(=O)N1CCC[C@H]1C(=O)O` (H-SFLLRNP-OH), a half-maximal response in the assay filed under Homo sapiens [3] (EC50) required 4.27 µM. In assay [4], the result was inactive.
Regarding `CC(C)C[C@H](NC(=O)[C@H](CC(C)C)NC(=O)[C@H](Cc1ccccc1)NC(=O)[C@@H](N)CO)C(=O)N[C@@H](CC(=O)O)C(=O)N[C@@H](CC(N)=O)C(=O)N1CCC[C@H]1C(=O)O` (H-SFLLDNP-OH), in the assay filed under Homo sapiens [1], the EC50 result is given as “Not Active”. Moreover, the outcome in assay [4] was inactive.
On to `CC(C)C[C@H](NC(=O)[C@H](CC(C)C)NC(=O)[C@H](Cc1ccccc1)NC(=O)[C@@H](N)CO)C(=O)N[C@@H](CCCN=C(N)N)C(=O)N[C@@H](CC(=O)O)C(=O)N1CCC[C@H]1C(=O)O` (H-SFLLRDP-OH), for which, in the assay filed under Homo sapiens [3], a half-maximal response (EC50) required 4.36 µM. For the same compound, the outcome in assay [4] was inactive.
As for `CC(C)C[C@H](NC(=O)[C@H](Cc1ccccc1)NC(=O)[C@@H](N)CO)C(=O)N[C@@H](CC(=O)O)C(=O)N[C@@H](CCCN=C(N)N)C(=O)N[C@@H](CC(N)=O)C(=O)N1CCC[C@H]1C(=O)O` (H-SFLDRNP-OH), the EC50 result in the assay listed under Homo sapiens [1] is recorded as “Not Active”. For the same compound, the result in assay [4] was inactive.
In the case of `CC(C)C[C@H](NC(=O)[C@H](CC(C)C)NC(=O)[C@H](CC(=O)O)NC(=O)[C@@H](N)CO)C(=O)N[C@@H](CCCN=C(N)N)C(=O)N[C@@H](CC(N)=O)C(=O)N1CCC[C@H]1C(=O)O` (H-SDLLRNP-OH), the EC50 result in the assay listed under Homo sapiens [1] is “Not Active”. Also, the result in assay [4] was inactive.
For `CC(C)C[C@H](NC(=O)[C@H](CC(C)C)NC(=O)[C@H](Cc1ccccc1)NC(=O)[C@@H](N)CO)C(=O)N[C@@H](CCCN=C(N)N)C(=O)N[C@@H](CC(N)=O)C(=O)N[C@@H](CC(=O)O)C(=O)O` (H-SFLLRND-OH), in the assay filed under Homo sapiens [3], a half-maximal response (EC50) required 4.27 µM. The outcome in assay [4] was inactive.
As to `CC(C)C[C@H](NC(=O)[C@H](CC(C)C)NC(=O)[C@H](Cc1ccccc1)NC(=O)[C@@H](N)CC(=O)O)C(=O)N[C@@H](CCCN=C(N)N)C(=O)N[C@@H](CC(N)=O)C(=O)N1CCC[C@H]1C(=O)O` (H-DFLLRNP-OH), the EC50 entry in the assay listed under Homo sapiens [1] was “Not Active”. Moreover, the result in assay [4] was inactive.

The values are drawn from ChEMBL document CHEMBL1132528, “A novel molecular design of thrombin receptor antagonist” (Bioorg Med Chem Lett, 1999).
